From PMC5710144 (Genes & Development, 2017)

Columns and labels:
[1] = system: BRWD2/PHIP CRL4 interaction; assay: MS of Flag-BRWD2/PHIP purifications after inhibitor treatment; assay type: cell-based; settings: MLN4924 1 µM, 5 h
Outline: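 Flag-BRWD2/PHIP was purified from MNase-digested chromatin of HEK293 TRex cells expressing Flag-BRWD2/PHIP, with parental HEK293 TRex cells as the control. MLN4924 (1 µM) was added 5 h before harvest where indicated. Immunoprecipitated complexes were prepared for MS and analysed by MS.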

[2] = system: CUL4A / DDB1 association with BRWD2/PHIP; assay type: cell-based; settings: MLN4924 1 µM
Outline: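 In HEK293 TRex cells expressing Flag-BRWD2/PHIP, MLN4924 (1 µM) was added 5 h before harvest. Flag purifications were made from MNase-digested chromatin. Inputs and immunoprecipitates were probed by immunoblot with antibodies to CUL4A, DDB1 and Flag-M2.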

Structure (SMILES): NS(=O)(=O)OC[C@@H]1C[C@@H](n2ccc3c(N[C@H]4CCc5ccccc54)ncnc32)C[C@@H]1O [MLN4924]
- BRWD2/PHIP association with CSN complex [1]: disrupts BRWD2/PHIP association
- BRWD2/PHIP association with Nedd8-binding protein UBXD7 (UBXN7) [1]: disrupts BRWD2/PHIP association
- interaction with chromatin remodelers and histone-binding proteins (CHD4, PHF6, FACT) [1]: not altered
- BRWD2/PHIP association with CUL4A and DDB1 ([2]; 5 h): still occurs
- CUL4A level / CUL4A interaction with BRWD2/PHIP ([2]; 5 h): slightly reduced
- Nedd8 attachment to CUL4 ([2]; added 5 h prior to harvesting, HEK293): blocks Nedd8 attachment to CUL4
